The source made the active and inactive calls. No cut-off for these calls is given here.
Tests used:
[1] = system: A549; experiment: Antiproliferative activity against human A549 cells after 72 hrs by CCK-8 assay; format: functional, cell-based; details: A549, 72 h
Outline: (§1)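 Cells seeded at 5 × 10³/well; A549, MCF7 and SH-SY5Y grown in DMEM, CNE and L-02 in RPMI-1640 (10% FBS, pen/strep, 37 °C, 5% CO₂). Compounds in DMSO, diluted in medium; 72 h exposure versus DMSO vehicle. CCK-8 absorbance read at 450 nm; viability taken as treated/control absorbance, IC₅₀ from curve fit. Triplicate wells, three independent experiments.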

[2] = system: MCF7; experiment: Antiproliferative activity against human MCF7 cells after 72 hrs by CCK-8 assay; format: functional, cell-based; details: MCF7, 72 h; outline: as §1
[3] = system: SH-SY5Y; experiment: Antiproliferative activity against human SH-SY5Y cells after 72 hrs by CCK-8 assay; format: functional, cell-based; outline: as §1
[4] = system: CNE; experiment: Antiproliferative activity against human CNE cells after 72 hrs by CCK-8 assay; format: functional, cell-based; outline: as §1
[5] = system: L02; experiment: Antiproliferative activity against human L02 cells after 72 hrs by CCK-8 assay; format: cell-based; details: L02, 72 h; outline: as §1
[6] = system: MCF7; experiment: Cell cycle arrest in human MCF7 cells assessed as accumulation of cells G1 phase at 0.3 uM after 24 hrs by propidium iodide/RNase A staining-based flow cytometric analysis (reference value: 60.6%); format: functional
[7] = system: MCF7; experiment: Cell cycle arrest in human MCF7 cells assessed as accumulation of cells S phase at 0.3 uM after 24 hrs by propidium iodide/RNase A staining-based flow cytometric analysis (reference value: 6.75%); format: functional
[8] = system: MCF7; experiment: Cell cycle arrest in human MCF7 cells assessed as accumulation of cells G2 phase at 0.3 uM after 24 hrs by propidium iodide/RNase A staining-based flow cytometric analysis (reference value: 35.08%); format: functional
[9] = system: MCF7; experiment: Cell cycle arrest in human MCF7 cells assessed as accumulation of cells G1 phase at 0.6 uM after 24 hrs by propidium iodide/RNase A staining-based flow cytometric analysis (reference value: 60.6%); format: functional
[10] = system: MCF7; experiment: Cell cycle arrest in human MCF7 cells assessed as accumulation of cells S phase at 0.6 uM after 24 hrs by propidium iodide/RNase A staining-based flow cytometric analysis (reference value: 6.75%); format: functional
[11] = system: MCF7; experiment: Cell cycle arrest in human MCF7 cells assessed as accumulation of cells G2 phase at 0.6 uM after 24 hrs by propidium iodide/RNase A staining-based flow cytometric analysis (reference value: 35.08%); format: functional
[12] = system: MCF7; experiment: Cell cycle arrest in human MCF7 cells assessed as accumulation of cells G1 phase at 1.2 uM after 24 hrs by propidium iodide/RNase A staining-based flow cytometric analysis (reference value: 60.6%); format: functional
[13] = system: MCF7; experiment: Cell cycle arrest in human MCF7 cells assessed as accumulation of cells S phase at 1.2 uM after 24 hrs by propidium iodide/RNase A staining-based flow cytometric analysis (reference value: 6.75%); format: functional
[14] = system: MCF7; experiment: Cell cycle arrest in human MCF7 cells assessed as accumulation of cells G2 phase at 1.2 uM after 24 hrs by propidium iodide/RNase A staining-based flow cytometric analysis (reference value: 35.08%); format: functional
[15] = system: MCF7; experiment: Cell cycle arrest in human MCF7 cells assessed as accumulation of cells S phase after 24 hrs by propidium iodide/RNase A staining-based flow cytometric analysis; format: functional
[16] = system: MCF7; experiment: Induction of apoptosis in human MCF7 cells assessed as improved staining brightness at 0.3 to 1.2 uM after 24 hrs by Hoechst 33342 staining-based fluorescence microscopic analysis; format: functional, cell-based
Outline: (§2)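 MCF7 exposed to 0.3, 0.6 or 1.2 µM for 24 h, then stained with 5 µg/mL Hoechst 33342 for 20 min at 37 °C under 5% CO₂. Nuclear morphology (brightness, chromatin condensation, fragmentation) examined by fluorescence microscopy at ×100.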

[17] = system: MCF7; experiment: Induction of apoptosis in human MCF7 cells assessed as nuclear condensation at 0.3 to 1.2 uM after 24 hrs by Hoechst 33342 staining-based fluorescence microscopic analysis; format: functional, cell-based; outline: as §2
[18] = system: MCF7; experiment: Induction of apoptosis in human MCF7 cells assessed as nuclear fragmentation at 0.3 to 1.2 uM after 24 hrs by Hoechst 33342 staining-based fluorescence microscopic analysis; format: functional, cell-based; outline: as §2
[19] = system: MCF7; experiment: Induction of apoptosis in human MCF7 cells assessed as viable cells at 0.3 uM after 24 hrs by Annexin V-FITC/propidium iodide staining-based flow cytometric analysis (reference value: 97.5%); format: functional; details: MCF7, 24 h, read-out: Activity
[20] = system: MCF7; experiment: Induction of apoptosis in human MCF7 cells assessed as early apoptotic cells at 0.3 uM after 24 hrs by Annexin V-FITC/propidium iodide staining-based flow cytometric analysis (reference value: 0.816%); format: functional
[21] = system: MCF7; experiment: Induction of apoptosis in human MCF7 cells assessed as late apoptotic cells at 0.3 uM after 24 hrs by Annexin V-FITC/propidium iodide staining-based flow cytometric analysis (reference value: 1.22%); format: functional
[22] = system: MCF7; experiment: Induction of apoptosis in human MCF7 cells assessed as viable cells at 0.6 uM after 24 hrs by Annexin V-FITC/propidium iodide staining-based flow cytometric analysis (reference value: 97.5%); format: functional; details: MCF7, 24 h, read-out: Activity
[23] = system: MCF7; experiment: Induction of apoptosis in human MCF7 cells assessed as necrotic cells at 0.3 uM after 24 hrs by Annexin V-FITC/propidium iodide staining-based flow cytometric analysis (reference value: 0.426%); format: functional
[24] = system: MCF7; experiment: Induction of apoptosis in human MCF7 cells assessed as early apoptotic cells at 0.6 uM after 24 hrs by Annexin V-FITC/propidium iodide staining-based flow cytometric analysis (reference value: 0.816%); format: functional
[25] = system: MCF7; experiment: Induction of apoptosis in human MCF7 cells assessed as late apoptotic cells at 0.6 uM after 24 hrs by Annexin V-FITC/propidium iodide staining-based flow cytometric analysis (reference value: 1.22%); format: functional
[26] = system: MCF7; experiment: Induction of apoptosis in human MCF7 cells assessed as necrotic cells at 0.6 uM after 24 hrs by Annexin V-FITC/propidium iodide staining-based flow cytometric analysis (reference value: 0.426%); format: functional
[27] = system: MCF7; experiment: Induction of apoptosis in human MCF7 cells assessed as viable cells at 1.2 uM after 24 hrs by Annexin V-FITC/propidium iodide staining-based flow cytometric analysis (reference value: 97.5%); format: functional; details: MCF7, 24 h, read-out: Activity
[28] = system: MCF7; experiment: Induction of apoptosis in human MCF7 cells assessed as early apoptotic cells at 1.2 uM after 24 hrs by Annexin V-FITC/propidium iodide staining-based flow cytometric analysis (reference value: 0.816%); format: functional
[29] = system: MCF7; experiment: Induction of apoptosis in human MCF7 cells assessed as late apoptotic cells at 1.2 uM after 24 hrs by Annexin V-FITC/propidium iodide staining-based flow cytometric analysis (reference value: 1.22%); format: functional
[30] = system: MCF7; experiment: Induction of apoptosis in human MCF7 cells assessed as necrotic cells at 1.2 uM after 24 hrs by Annexin V-FITC/propidium iodide staining-based flow cytometric analysis (reference value: 0.426%); format: functional
[31] = system: MCF7; experiment: Induction of apoptosis in human MCF7 cells assessed as increase in caspase3 activation at 0.3 to 1.2 uM after 72 hrs by Western blot analysis; format: functional, cell-based
Outline: (§3)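 MCF7 exposed to 0.3, 0.6 or 1.2 µM for 72 h. Total protein (30 µg, BCA-quantified) run on SDS-PAGE and transferred to PVDF. Membranes blocked in 5% milk/TBS-0.05% Tween 20 for 2 h at room temperature, probed overnight at 4 °C with anti-cleaved caspase-3, caspase-9 and β-actin (loading control), then HRP anti-rabbit IgG; ECL detection.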

[32] = system: MCF7; experiment: Induction of apoptosis in human MCF7 cells assessed as increase in caspase9 activation at 0.3 to 1.2 uM after 72 hrs by Western blot analysis; format: functional, cell-based; outline: as §3

SMILES: c1cc2nc(n1)Nc1cc(cc(N3CCCC3)c1)Nc1ccnc(n1)Nc1cc(cc(N3CCCC3)c1)N2
- IC50 [1]: 940 nM
- IC50 [2]: 580 nM
- IC50 [3]: 1820 nM
- IC50 [4]: 46500 nM
- IC50 [5]: 25600 nM
- Activity [6]: 55.71%
- Activity [7]: 11.54%
- Activity [8]: 34.8%
- Activity [9]: 56.54%
- Activity [10]: 17.49%
- Activity [11]: 25.13%
- Activity [12]: 52.9%
- Activity [13]: 38.08%
- Activity [14]: 7.88%
- Activity [15]: Dose-dependent effect
- Activity [16]: Active
- Activity [17]: Active
- Activity [18]: Active
- viability at 0.3 µM [19]: 92.7%
- Activity [20]: 5.76%
- Activity [21]: 1.35%
- viability at 0.6 µM [22]: 73.8%
- Activity [23]: 0.148%
- Activity [24]: 23.2%
- Activity [25]: 2.86%
- Activity [26]: 0.197%
- viability at 1.2 µM [27]: 69.1%
- Activity [28]: 26.6%
- Activity [29]: 4.2%
- Activity [30]: 0.232%
- Activity [31]: Active
- Activity [32]: Active
